# Assay results taken from ChEMBL document CHEMBL1143122, “Novel analogs of D-e-MAPP and B13. Part 1: synthesis and evaluation as potential anticancer agents” (Bioorg Med Chem, 2008).
# What was measured:
# U-251 = test: Antiproliferative activity against human U251 cells after 48 hrs; type: functional; conditions: U-251, 48 h
# Procedure, shortened: (§1)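 NCI 60-cell-line screen. Lines grown in RPMI 1640 with 5% fetal bovine serum and 2 mM L-glutamine, plated at 5,000–40,000 cells/well according to doubling time, left 24 h at 37 °C in 5% CO2. Drug stocks in DMSO at 400-fold the top final concentration. Five 10-fold dilutions, 10−4 to 10−8 M, incubated 48 h. Growth read spectrophotometrically as net protein; GI50 taken as 50% reduction.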
# LOX IMVI = test: Antiproliferative activity against human LOXIMVI cells after 48 hrs; type: functional
# Procedure, shortened: (§2)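 NCI 60-cell screen. Cells were grown in RPMI 1640 with 5% FBS and 2 mM L-glutamine, then plated at 5,000–40,000 cells/well according to doubling time and preincubated for 24 h at 37 °C in 5% CO2. Compounds were dissolved in DMSO at 400× the top final concentration and tested at five 10-fold dilutions from 10−4 to 10−8 M for 48 h. Growth was read spectrophotometrically; GI50 is 50% net protein reduction.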
# M14 = test: Antiproliferative activity against human M14 cells after 48 hrs; type: functional; conditions: M14, 48 h; procedure, shortened: as §2
# SK-MEL-28 = test: Antiproliferative activity against human SKMEL28 cells after 48 hrs; type: functional; conditions: SK-MEL-28, 48 h; procedure, shortened: as §2
# SK-MEL-5 = test: Antiproliferative activity against human SKMEL5 cells after 48 hrs; type: functional; conditions: SK-MEL-5, 48 h, read-out: Log LC50 (the source's name) (converted); procedure, shortened: as §2
# UACC-257 = test: Antiproliferative activity against human UACC257 cells after 48 hrs; type: functional; conditions: UACC-257, 48 h; procedure, shortened: as §1
# IGROV-1 = test: Antiproliferative activity against human IGROV1 cells after 48 hrs; type: functional; conditions: IGROV-1, 48 h, read-out: Log TGI (converted); procedure, shortened: as §2
# OVCAR-3 = test: Antiproliferative activity against human OVCAR-3 cells after 48 hrs; type: functional; conditions: OVCAR-3, 48 h; procedure, shortened: as §2
# OVCAR-4 = test: Antiproliferative activity against human OVCAR4 cells after 48 hrs; type: functional; conditions: OVCAR-4, 48 h; procedure, shortened: as §2
# SK-OV-3 = test: Antiproliferative activity against human SKOV3 cells after 48 hrs; type: functional; conditions: SK-OV-3, 48 h; procedure, shortened: as §2
# ACHN = test: Antiproliferative activity against human ACHN cells after 48 hrs; type: functional; procedure, shortened: as §2
# UO-31 = test: Antiproliferative activity against human UO31 cells after 48 hrs; type: functional; conditions: UO-31, 48 h; procedure, shortened: as §1
# PC-3 = test: Antiproliferative activity against human PC3 cells after 48 hrs; type: functional; conditions: PC-3, 48 h; procedure, shortened: as §2
# DU-145 = test: Antiproliferative activity against human DU145 cells after 48 hrs; type: functional; conditions: DU-145, 48 h; procedure, shortened: as §2
# Hs-578T = test: Antiproliferative activity against human HS578T cells after 48 hrs; type: functional; procedure, shortened: as §2
# MDA-MB-435 = test: Antiproliferative activity against human MDA-MB-435 cells after 48 hrs; type: functional; conditions: Homo sapiens, MDA-MB-435, 48 h; procedure, shortened: as §2
# T47D = test: Antiproliferative activity against human T47D cells after 48 hrs; type: functional; procedure, shortened: as §1
# HOP-62 = test: Antiproliferative activity against human HOP62 cells after 48 hrs; type: functional; conditions: HOP-62, 48 h; procedure, shortened: as §2
# HOP-92 = test: Antiproliferative activity against human HOP92 cells after 48 hrs; type: functional; conditions: HOP-92, 48 h; procedure, shortened: as §2
# NCI-H522 = test: Antiproliferative activity against human NCI-H522 cells after 48 hrs; type: functional; conditions: NCI-H522, 48 h; procedure, shortened: as §2
# HCC 2998 = test: Antiproliferative activity against human HCC2998 cells after 48 hrs; type: functional; conditions: HCC 2998, 48 h; procedure, shortened: as §2
# HT-29 = test: Antiproliferative activity against human HT29 cells after 48 hrs; type: functional; conditions: HT-29, 48 h; procedure, shortened: as §2
# KM12 = test: Antiproliferative activity against human KM12 cells after 48 hrs; type: functional; conditions: for CC50: read-out: Log LC50 (the source's name) (converted); procedure, shortened: as §2
# SW-620 = test: Antiproliferative activity against human SW620 cells after 48 hrs; type: functional; conditions: SW-620, 48 h; procedure, shortened: as §1
# SF-268 = test: Antiproliferative activity against human SF268 cells after 48 hrs; type: functional; conditions: SF-268, 48 h; procedure, shortened: as §2
# SF-539 = test: Antiproliferative activity against human SF539 cells after 48 hrs; type: functional; conditions: SF-539, 48 h; procedure, shortened: as §2
# SNB-19 = test: Antiproliferative activity against human SNB19 cells after 48 hrs; type: functional; conditions: SNB-19, 48 h; procedure, shortened: as §2
# SNB-75 = test: Antiproliferative activity against human SNB75 cells after 48 hrs; type: functional; conditions: SNB-75, 48 h; procedure, shortened: as §2
# MCF7 = test: Antiproliferative activity against human MCF7 cells after 48 hrs; type: functional, cell-based; conditions: MCF7, 48 h
# CCRF-CEM = test: Antiproliferative activity against human CCRF-CEM cells after 48 hrs; type: functional; procedure, shortened: as §2
# K562 = test: Antiproliferative activity against human K562 cells after 48 hrs; type: functional; conditions: K562, 48 h; procedure, shortened: as §2
# A549 = test: Antiproliferative activity against human A549 cells after 48 hrs; type: functional; conditions: A549, 48 h; procedure, shortened: as §2
# [1] = Antiproliferative activity against human […] cells after 48 hrs; type: functional; procedure, shortened: as §2
# [2] = read-out: Log LC50 (the source's name) (converted)
compound,measurement,setting,value
CCCCCCCCCCCCCCN[C@@H](C)[C@H](O)c1ccccc1,GI50,U-251,1.82 µM
same,CC50,U-251; [2],5.89 µM
same,TGI,U-251; read-out: Log TGI (converted),3.24 µM
same,GI50,LOX IMVI,1.78 µM
same,LC50,LOX IMVI,5.89 µM
same,TGI,LOX IMVI; read-out: Log TGI (converted),3.24 µM
same,GI50,M14,1.95 µM
same,LC50,M14,6.31 µM
same,TGI,M14; read-out: Log TGI (converted),3.55 µM
same,GI50,SK-MEL-28,1.91 µM
same,LC50,SK-MEL-28,6.31 µM
same,TGI,SK-MEL-28; read-out: Log TGI (converted),3.47 µM
same,CC50,SK-MEL-5,> 100 µM
same,GI50,UACC-257,1.86 µM
same,CC50,UACC-257; [2],6.76 µM
same,TGI,UACC-257; read-out: Log TGI (converted),3.55 µM
same,TGI,IGROV-1,3.55 µM
same,GI50,OVCAR-3,1.66 µM
same,TGI,OVCAR-3; read-out: Log TGI (converted),3.16 µM
same,GI50,OVCAR-4,2 µM
same,LC50,OVCAR-4,3.72 µM
same,TGI,OVCAR-4; read-out: Log TGI (converted),6.92 µM
same,GI50,SK-OV-3,2.34 µM
same,CC50,SK-OV-3; [2],9.77 µM
same,TGI,SK-OV-3; read-out: Log TGI (converted),4.79 µM
same,GI50,ACHN,1.78 µM
same,CC50,ACHN; [2],6.03 µM
same,TGI,ACHN; read-out: Log TGI (converted),3.31 µM
same,GI50,UO-31,1.74 µM
same,LC50,UO-31,6.61 µM
same,TGI,UO-31; read-out: Log TGI (converted),3.39 µM
same,GI50,PC-3,2.04 µM
same,TGI,PC-3; read-out: Log TGI (converted),3.72 µM
same,GI50,DU-145,1.86 µM
same,CC50,DU-145; [2],6.46 µM
same,TGI,DU-145; read-out: Log TGI (converted),3.47 µM
same,GI50,Hs-578T,2.19 µM
same,LC50,Hs-578T,> 100 µM
same,TGI,Hs-578T; read-out: Log TGI (converted),5.5 µM
same,GI50,MDA-MB-435,1.78 µM
same,LC50,MDA-MB-435,5.75 µM
same,TGI,MDA-MB-435; read-out: Log TGI (converted),3.24 µM
same,GI50,T47D,2.09 µM
same,CC50,T47D; [2],7.59 µM
same,TGI,T47D; read-out: Log TGI (converted),3.98 µM
same,GI50,HOP-62,1.95 µM
same,CC50,HOP-62; [2],6.17 µM
same,TGI,HOP-62; read-out: Log TGI (converted),3.47 µM
same,GI50,HOP-92,1.51 µM
same,TGI,HOP-92; read-out: Log TGI (converted),3.09 µM
same,GI50,NCI-H522,2.04 µM
same,CC50,NCI-H522; [2],7.41 µM
same,TGI,NCI-H522; read-out: Log TGI (converted),3.89 µM
same,GI50,HCC 2998,1.82 µM
same,CC50,HCC 2998; [2],5.75 µM
same,TGI,HCC 2998; read-out: Log TGI (converted),3.24 µM
same,GI50,HT-29,1.86 µM
same,LC50,HT-29,6.76 µM
same,TGI,HT-29; read-out: Log TGI (converted),3.55 µM
same,GI50,"KM12; Homo sapiens, KM12, 48 h",1.86 µM
same,CC50,"KM12; Homo sapiens, KM12, 48 h",6.31 µM
same,CC50,KM12,5.62 µM
same,GI50,SW-620,2.04 µM
same,LC50 (concentration killing 50% of cells),SW-620,> 100 µM
same,GI50,SF-268,1.78 µM
same,LC50,SF-268,6.61 µM
same,TGI,SF-268; read-out: Log TGI (converted),3.39 µM
same,GI50,SF-539,1.78 µM
same,TGI,SF-539; read-out: Log TGI (converted),3.39 µM
same,GI50,SNB-19,1.7 µM
same,CC50,SNB-19; [2],5.89 µM
same,TGI,SNB-19; read-out: Log TGI (converted),3.16 µM
same,GI50,SNB-75,1.7 µM
same,CC50,SNB-75; [2],6.61 µM
same,TGI,SNB-75; read-out: Log TGI (converted),3.39 µM
same,GI50,MCF7,1.82 µM
same,LC50,MCF7,6.31 µM
same,TGI,MCF7; read-out: Log TGI (converted),3.39 µM
same,GI50,CCRF-CEM,2.4 µM
same,CC50,CCRF-CEM; [2],> 100 µM
same,TGI,CCRF-CEM; read-out: Log TGI (converted),5.13 µM
same,GI50,K562,1.66 µM
same,LC50,K562,7.41 µM
same,TGI,K562; read-out: Log TGI (converted),3.55 µM
same,GI50,A549,1.91 µM
same,CC50,A549; [2],7.08 µM
same,TGI,A549; read-out: Log TGI (converted),3.63 µM
same,GI50,[1],2 µM
same,TGI,[1]; read-out: Log TGI (converted),3.8 µM
